The list is not random: actives were taken first. Their share in the collection is about 2.2%.
BCLXL inh = inhibitors of human Bcl-xL, primary screen, biochemical, fluorescence polarization, HTS. Bcl-2-like protein 1 (Homo sapiens), Q07817. GST-Bcl-xL / FITC-Bim BH3 peptide fluorescence polarization. inhibition, % at 10.9 µM. 320,000 compounds, 0.7% hits. AID 2129, 2009;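 active = inhibition above the mean of all tested compounds plus 3 SD, cutoff set per campaign, cut at about 30% in these data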;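 note: 0% = DMSO wells and 100% = unlabeled Bim-BH3 peptide competitor; inhibitors lower millipolarization by displacing the labeled peptide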
Target sequence (Q07817 whole entry, looked up): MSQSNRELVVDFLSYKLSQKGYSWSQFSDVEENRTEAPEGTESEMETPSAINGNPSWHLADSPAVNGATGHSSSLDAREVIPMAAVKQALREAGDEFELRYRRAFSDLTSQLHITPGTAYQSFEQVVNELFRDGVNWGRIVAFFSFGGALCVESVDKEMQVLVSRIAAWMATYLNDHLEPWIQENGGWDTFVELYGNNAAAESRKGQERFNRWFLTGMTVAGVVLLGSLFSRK
IMP-1 inh = IMP-1 metallo-beta-lactamase inhibitors, primary screen, biochemical, epi-absorbance readout, Pseudomonas aeruginosa enzyme. metallo-beta-lactamase IMP-1 (Pseudomonas aeruginosa). purified IMP-1, nitrocefin hydrolysis, epi-absorbance fluorescence. inhibition, % at 5.6 µM. 290,000 compounds, 0.45% hits;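 active = inhibition above the mean plus 3 SD of all compounds in the same screening run, cut at about 4.5% in these data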;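 note: 0% = IMP-1 with DMSO and 100% = DMSO wells lacking enzyme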
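System: purified IMP-1; amount: IMP-1 0.2 nM before substrate addition; compound: single dose, 5.6 µM; times: 25 °C, 15 min preincubation, 25 min reaction; signal: Epi-absorbance via hydrolysed-nitrocefin quenching of white-plate fluorescence, 480/530 nm, EDTA stop; benchmarks: DMSO with and without IMP-1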
EBV gp42 inh = Epstein-Barr virus gp42 inhibitors, primary screen, biochemical, uHTS, fluorescence polarization. AID 1085, 2008. 220,000 compounds, 0.42% hits. Fluorescence polarization binding assay, mP read-out. inhibition, % (tested at 21.74 µM); in the data active = inhibition above about 50%
Target sequence (Q1HVG2 whole entry, looked up): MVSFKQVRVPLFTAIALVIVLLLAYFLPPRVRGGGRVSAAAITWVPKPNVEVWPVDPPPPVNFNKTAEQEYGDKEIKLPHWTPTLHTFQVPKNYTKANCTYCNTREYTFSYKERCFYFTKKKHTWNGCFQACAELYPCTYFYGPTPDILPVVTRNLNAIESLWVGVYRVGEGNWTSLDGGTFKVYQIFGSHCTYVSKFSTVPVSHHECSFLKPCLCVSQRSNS
MEX-5 binding = MEX-5 zinc finger RNA-binding disruptors – biochemical, C. elegans, fluorescence polarization, MLPCN library, primary screen; activity score (negative = inhibition of binding), % at 10 µM; MEX-5/FITC-TCR2 RNA binding; hits give low values; 300,000 compounds, 0.38% hits; Zinc finger protein mex-5 (Caenorhabditis elegans), Q9XUB2;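 active = inhibition past about -25% in most replicates, and total fluorescence under double the plate's negative control median, limit read from the data; inconclusive = replicates evenly split on the limit, or fluorescence at least double controls; inactive = too little inhibition in most replicates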;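 note: 0% = DMSO and -100% = 5 µM competing unlabeled TCR2 RNA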
VIM-2 inhibitor = VIM-2 metallo-beta-lactamase inhibitors, primary screen, biochemical, epi-absorbance readout, Pseudomonas aeruginosa enzyme | purified VIM-2, nitrocefin hydrolysis, epi-absorbance fluorescence | inhibition, % at 5.6 µM | 290,000 compounds, 0.89% hits | AID 1527, 2009;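 active = inhibition above the mean of all tested compounds plus 3 SD, cutoff set per screening run, cut at about 7.5% in these data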;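 note: red hydrolysis product quenches plate fluorescence so inhibitors raise well fluorescence; 0% = enzyme with DMSO and 100% = DMSO without enzyme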
GLD-1 TGE inh = GLD-1/TGE RNA complex disruptors, primary screen, biochemical, fluorescence polarization; 320,000 compounds, 0.44% hits; Female germline-specific tumor suppressor gld-1 (Caenorhabditis elegans), Q17339; inhibition, % at 5.96 µM; purified GLD-1 + fluorescein TGE RNA;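 active = percent inhibition above a per-plate cutoff, the plate mean of test compounds plus 3 SD, cut at about 30% in these data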;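 note: 0% = DMSO wells with GLD-1 and probe and 100% = wells lacking GLD-1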
The depositor's hits bear a star; ? = inconclusive; . = no result shown; ! = not active in a repeat.

SMILES	BCLXL inh	IMP-1 inh	EBV gp42 inh	MEX-5 binding	VIM-2 inhibitor	GLD-1 TGE inh
COc1ccc(N2C(=O)NC(=O)/C(=C/c3ccc(N4CCOCC4)cc3)C2=O)cc1	3	-2	-11	-4	0	-2
CCN(CC)CCCNC(=O)c1c(O)c2ccccc2n(Cc2ccccc2)c1=O	-5	-3	-7	1	12*	-1
NC(=O)c1ccc(C(=O)Nc2ccc([As](=O)(O)O)cc2)cc1	0	-3	3	1	-2	1
CCN(CC)c1ccc(/C=C/[N+](=O)[O-])cc1	-66	6.5*	-57	12	3	-102
COCCNC(=O)Cn1cc(/C=C2\C(=O)NC(=O)N(c3ccccc3F)C2=O)c2ccccc21	-11	-4	.	-86*	0	-15
CCOc1cc2c(cc1OCC)-n1cccc1C(c1cc(C)c(OC)cc1C)NC2 (stereo unspecified)	2	-3	.	-1	-3	0
C=CCn1c(O)c(/C=C2/C=CC=N2)c(=O)[nH]c1=O	18	1	-34	-1	-1	13
c1cc(CCN2CCCC2)ccn1	19	-1	1	-7	2	2
C=CCN1C(=O)NC(=O)/C(=C\c2ccc(-c3ccccc3[N+](=O)[O-])o2)C1=O	5	0	-3	-3	-1	6
CCN(CC)c1ccc(N=Cc2c(O)n(Cc3ccccc3)c(=O)[nH]c2=O)cc1	-5	-2	-8	-29*!	-3	-5
Cc1nc2ccccc2c(=O)n1-c1cccc(O)c1	3	-1	-9	1	-2	-4
CN1C(=O)c2ccccc2Sc2ccc(C(=O)N3CCC4(CC3)OCCO4)cc21	3	-4	2	0	-1	1
CCN(CC)c1ccc(N=Cc2c(O)n(-c3ccccc3)c(=O)[nH]c2=O)cc1	-2	-3	-45	-18	-2	3
COC(=O)C1=C(c2ccc(OC)c(OC)c2)C[C@@H]2CC[C@H]1N2C(=O)N1CCc2cc(OC)c(OC)cc2C1	6	.	.	.	.	2
COCCCN1CCN(c2nnc3n2-c2sc(Br)cc2C(c2ccccc2Cl)=NC3)CC1	0	8.3*	-9	-1	-4	3
CCCNC(=O)N1[C@H]2CC[C@@H]1C(C(=O)OC)=C(c1ccc3ccccc3c1)C2	1	.	.	.	.	-2
Cc1ccc(/C=C2/Sc3ccc(C(=O)N4CCC5(CC4)OCCO5)cc3NC2=O)cc1	106*	-1	.	-29*	1	75*
O=C1NC(=S)N(c2ccccc2)C(=O)/C1=C/c1ccco1	47*	1	.	-93*	-2	25
O=C(N/N=C/c1c(O)n(Cc2ccccc2)c(=O)[nH]c1=O)c1ccccc1O	7	-4	-10	-36*	-4	1
O=c1cccc2n1CC1CNCC2C1 (stereo unspecified)	2	-2	.	-1	0	1
CCN(CC)CCNC(=O)c1c(O)c2ccccc2n(Cc2ccccc2)c1=O	0	-1	-5	-1	4	4
CCOc1cccc(N2C(=O)/C(=C/c3ccco3)C(=O)NC2=S)c1	5	3	.	2	-1	-22
C=CCn1c(O)c(/C=C/C=Nc2ccccc2)c(=O)[nH]c1=O	-61	-4	-218	-26*	-1	-89
Cc1ccc(N2C(=O)NC(=O)/C(=C\c3ccc([N+](=O)[O-])o3)C2=O)cc1	28	-1	-13	-68*	-3	8
Cc1ccc(/C=C2\C(=O)NC(=S)N(c3ccc(F)cc3)C2=O)o1	.	0	.	-4	-1	.
SMILES	BCLXL inh	IMP-1 inh	EBV gp42 inh	MEX-5 binding	VIM-2 inhibitor	GLD-1 TGE inh
COCCCNC(=O)Cn1cc(/C=C2\C(=O)NC(=O)N(c3ccccc3F)C2=O)c2ccccc21	2	2	.	?	2	-22
Cc1ccc(N2C(=O)/C(=C/c3ccc(CN(CCC#N)S(C)(=O)=O)o3)C(=O)NC2=S)cc1	15	-2	-33	-50*	-3	14
O=C(O)Cn1cc(/C=C2\C(=O)NC(=O)N(c3ccc(F)cc3)C2=O)c2ccccc21	.	-3	.	-42*	-2	.
COCCNC(=O)Cn1cc(/C=C2\C(=O)NC(=O)N(c3cccc(C)c3C)C2=O)c2ccccc21	-6	0	.	?	0	-9
C#C[C@@]1(O)CCC2C3CCC4=C/C(=N/OCC(=O)NC(CCC(N)=O)C(=O)O)CC[C@]4(C)C3CC[C@@]21C (stereo partly specified)	2	-1	.	-1	-2	2
Cc1ccc(N2C(=O)NC(=O)/C(=C\c3ccc(N4CCOCC4)cc3)C2=O)cc1	1	-1	-11	-2	0	-4
CCCCCCC[n+]1ccc(-c2cc[n+](CCCCCCC)cc2)cc1	-3	5.0*	-89	-3	-1	1
Cc1ccc(-c2nc3ccccc3c(=O)n2-c2cccc(O)c2)cc1	31*	-3	13	-5	-3	6
COc1ccc(-n2c(O)c(/C=C/C=Nc3ccccc3)c(=O)[nH]c2=O)cc1	-147	9.4*	-348	?	5	-234
O=C1NC(=O)N(Cc2ccco2)C(=O)/C1=C/c1ccc(-c2cccc([N+](=O)[O-])c2)o1	17	-4	91*	-2	2	-4
O=c1[nH]c(=O)n(-c2ccc(Br)cc2)c(O)c1C=NCCN1CCCCC1	-9	0	-12	-40*	0	-18
Cc1cccc(-n2c(O)c(C=NCCN3CCCCC3)c(=O)[nH]c2=O)c1	7	-3	-18	0	-1	8
O=c1[nH]c(=O)n(Cc2ccccc2Cl)c(O)c1/C=C1/C=CC=N1	-13	-1	58*	-10	-1	-20
COc1ccc(N2C(=O)NC(=O)/C(=C\c3cn(C)c4ccccc34)C2=O)cc1	34*	4	.	-39*	2	-10
Nc1cccc(N=Cc2c(O)n(Cc3ccc(F)cc3)c(=O)[nH]c2=O)c1	66*	-3	-18	0	-4	-63
COC(=O)Cn1cc(/C=C2\C(=O)NC(=O)N(c3ccc(OC)cc3)C2=O)c2ccccc21	-4	-1	.	-54*	0	-14
CC(=O)Nc1cc(C(=O)N2CCC3(CC2)OCCO3)ccc1Sc1ccc(F)cc1	2	-2	7	.	-1	1
O=[As](O)(O)c1ccc(N=Nc2ccc(O)cc2)cc1	.	5.1*	-8	-22	-5	.
CC[n+]1c(/C=C/C=C/c2ccc(N(C)C)cc2)sc2ccccc21	0	-6	-9	-28*	-5	-8

Assay outcomes (PubChem BioAssay)
